Results as given in article PMC10824694 (Blood Advances, 2023).
pIC50: −log10 of the molar value.

Columns and labels:
MCF7 = assay: cells; assay type: cell-based; conditions: Homo sapiens, MCF7, 72 h
NCI-H322M = assay: cells; assay type: cell-based; conditions: Homo sapiens, 72 h
[1] = Mouse pharmacokinetics study; assay type: in vivo
Outline: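 Plasma concentration–time profiles were obtained after each route. Absolute oral bioavailability was calculated from the IV and oral data.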

CAMKIIγ = CAMKIIγ (Homo sapiens, UniProt Q13555); assay: nano-DSF assay with purified CAMKIIγ protein; assay type: binding; conditions: in words
BxPC3 = assay: cells; assay type: cell-based; conditions: Homo sapiens, BXPC-3, 72 h
HT29 = assay: cells; assay type: cell-based; conditions: Homo sapiens, HT-29, 72 h
NCI-H226 = assay: cells; assay type: cell-based; conditions: Homo sapiens, NCI-H226, 72 h
OVCAR-3 = assay: cells; assay type: cell-based; conditions: Homo sapiens, OVCAR-3, 72 h
FG = assay: cells; assay type: cell-based; conditions: Homo sapiens, 72 h
HCT-15 = assay: cells; assay type: cell-based; conditions: Homo sapiens, HCT-15, 72 h
[2] = tested on: H9-derived xenografted tumors; assay: H9 xenograft T-cell lymphoma model in NSG mice; assay type: in vivo, mouse; conditions: oral gavage daily 14 days, BBM 50 mg/kg, PA4 5-15 mg/kg per day
Outline: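 Female 8-week-old NSG mice received 5×10^6 H9 cells in PBS subcutaneously in the right flank. At a tumour volume of ~30 mm³ (day 16), mice were randomised into 5 groups (n = 5 each): PBS 100 μL, or test compound in PBS, given daily by oral gavage for 14 days. Body weight and tumours were measured 3 times weekly. Mice were euthanised on day 30.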

PC-3 = assay: cells; assay type: cell-based; conditions: Homo sapiens, PC-3, 72 h
UACC-257 = assay: cells; assay type: cell-based; conditions: Homo sapiens, UACC-257, 72 h
SN12C = assay: cells; assay type: cell-based; conditions: Homo sapiens, 72 h
MDA-MB-231/ATCC = assay: cells; assay type: cell-based; conditions: Homo sapiens, MDA-MB-231, 72 h
HCT-116 = assay: cells; assay type: cell-based; conditions: Homo sapiens, HCT-116, 72 h
Mutu = assay: cells; assay type: cell-based; conditions: Homo sapiens, 72 h
COLO 205 = assay: cells; assay type: cell-based; conditions: Homo sapiens, COLO 205, 72 h
HOP-62 = assay: cells; assay type: cell-based; conditions: Homo sapiens, HOP-62, 72 h
RPMI-8226 = assay: cells; assay type: cell-based; conditions: Homo sapiens, RPMI-8226, 72 h
ACHN = assay: cells; assay type: cell-based; conditions: Homo sapiens, 72 h
UACC-62 = assay: cells; assay type: cell-based; conditions: Homo sapiens, UACC-62, 72 h
M14 = assay: cells; assay type: cell-based; conditions: Homo sapiens, M14, 72 h
JB6 = assay: cells; assay type: cell-based; conditions: Homo sapiens, JB6, 72 h
LOX IMVI = assay: cells; assay type: cell-based; conditions: Homo sapiens, 72 h
DU-145 = assay: cells; assay type: cell-based; conditions: Homo sapiens, DU-145, 72 h
Panc1 = assay: cells; assay type: cell-based; conditions: Homo sapiens, PANC-1, 72 h
786-0 = assay: cells; assay type: cell-based; conditions: Homo sapiens, 786-0, 72 h
HOP-92 = assay: cells; assay type: cell-based; conditions: Homo sapiens, HOP-92, 72 h
SF-295 = assay: cells; assay type: cell-based; conditions: Homo sapiens, SF-295, 72 h
EKVX = assay: cells; assay type: cell-based; conditions: Homo sapiens, 72 h
SW-620 = assay: cells; assay type: cell-based; conditions: Homo sapiens, SW-620, 72 h
OVCAR-4 = assay: cells; assay type: cell-based; conditions: Homo sapiens, OVCAR-4, 72 h
NCI-H23 = assay: cells; assay type: cell-based; conditions: Homo sapiens, NCI-H23, 72 h
NCI/ADR-RES = assay: cells; assay type: cell-based; conditions: Homo sapiens, 72 h
SF-268 = assay: cells; assay type: cell-based; conditions: Homo sapiens, SF-268, 72 h

CAMKIIγ, sequence (Q13555 14-272 limits assumed): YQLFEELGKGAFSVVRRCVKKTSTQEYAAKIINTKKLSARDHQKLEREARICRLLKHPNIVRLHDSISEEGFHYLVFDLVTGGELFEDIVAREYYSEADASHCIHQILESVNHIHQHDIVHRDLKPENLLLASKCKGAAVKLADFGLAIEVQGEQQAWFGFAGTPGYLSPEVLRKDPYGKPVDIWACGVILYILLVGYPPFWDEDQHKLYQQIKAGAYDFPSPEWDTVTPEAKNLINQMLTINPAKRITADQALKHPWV

## COc1cc2c3cc1Oc1c(OC)c(OC)cc4c1[C@@H](Cc1ccc(O)c(c1)Oc1ccc(cc1)C[C@@H]3N(C)CC2)N(C)CC4 [BBM, berbamine]
MCF7
  pIC50: 5.00
NCI-H322M
  pIC50: 4.70
[1]; male Institute of Cancer Research mice
  time detected in blood after oral administration: 5 min
[1]; male Institute of Cancer Research mice, plasma
  area under the curve: 8478 ± 1150
[1]; male, ICR (Institute of Cancer Research), mouse, plasma, po
  bioavailability: 44.8%
CAMKIIγ
  change of melting temperature of CAMKIIγ protein: did not significantly change the melting temperature
BxPC3
  pIC50: 4.50
HT29
  pIC50: 5.18
NCI-H226
  pIC50: 4.46
OVCAR-3
  pIC50: 4.91
FG
  pIC50: 4.49
HCT-15
  pIC50: 4.96
[2]
  body weight: did not reduce body weight
PC-3
  pIC50: 5.10
UACC-257
  pIC50: 5.19
SN12C
  pIC50: 4.38
MDA-MB-231/ATCC
  pIC50: 4.85
HCT-116
  pIC50: 4.99
Mutu
  pIC50: 5.33
COLO 205
  pIC50: 4.80
HOP-62
  pIC50: 4.62
RPMI-8226
  pIC50: 5.11
ACHN
  pIC50: 4.68
UACC-62
  pIC50: 4.72
M14
  pIC50: 4.88
JB6
  pIC50: 5.67
LOX IMVI
  pIC50: 4.64
DU-145
  pIC50: 4.56
Panc1
  pIC50: 4.61
786-0
  pIC50: 5.07
HOP-92
  pIC50: 4.90
SF-295
  pIC50: 4.88
EKVX
  pIC50: 5.20
SW-620
  pIC50: 4.91
OVCAR-4
  pIC50: 4.82
NCI-H23
  pIC50: 4.83
NCI/ADR-RES
  pIC50: 4.61
SF-268
  pIC50: 4.86
